Here are results for 17 compounds from ChEMBL document CHEMBL1250511, “Discovery of pyridazinopyridinones as potent and selective p38 mitogen-activated protein kinase inhibitors” (J Med Chem, 2010).

Broadly, the ED50 is the midpoint of the dose-response relation. By half-life is commonly meant the time in which the quantity being followed falls by half. The term AUC denotes concentration integrated over time. Usually IC50 stands for the concentration that gives 50% inhibition. What is called bioavailability is the share of a dose that reaches the circulation, judged against a reference dose that is usually intravenous. The term clearance denotes the volume of plasma or blood freed of the substance per unit of time. Low values mean a low capacity for elimination, high ones a high capacity for elimination.

A value given as a limit tells only on which side of the number the result lay.

Series [1] deals with Rattus norvegicus. The series can be described thus: Antiinflammatory activity in po dosed Lewis rat assessed as inhibition of LPS-induced TNFalpha production administered 1 hrs prior to LPS challenge after 90 mins.
Series [2] is described as follows: Half life in Sprague-Dawley rat at 2 mg/kg, iv. The format is ADME, organism-based. Also noted: dose 2 mg/kg, route intravenous. The settings on record: in vivo. The gist of the method: (§1)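 Single iv dose of 2.0 mg/kg, formulated in DMSO.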
The nature of series [3]: AUC in Sprague-Dawley rat at 2 mg/kg, po. The format is ADME, organism-based. Also noted: dose 2 mg/kg, route oral. To be noted: plasma.
In series [4] the test system is THP-1. The series can be described thus: Antiinflammatory activity in human THP1 cells assessed as inhibition of LPS-induced TNFalpha production after 3 hrs. The series is classed as functional, cell-based. To be noted: THP-1, 3 h. The gist of the method: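 THP-1 cells (1.5 × 10^6/mL in RPMI 1640, 10% heat-inactivated FBS, 30 μM βME) given 3-fold serial DMSO dilutions of compound, then LPS. Incubation 3 h at 37 °C, 5% CO2. Secreted TNFα measured in medium by MSD electrochemiluminescence. Results expressed as percent of control relative to DMSO (HI) and no-LPS (LO) wells.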

The nature of series [5]: Volume of distribution at steady state in Sprague-Dawley rat at 2 mg/kg, iv. The arrangement: dose 2 mg/kg, route intravenous. The settings on record: in vivo, read-out: Vdss. The format is ADME, organism-based. The gist of the method:
as §1

A short description of series [6]: Oral bioavailability in Sprague-Dawley rat at 2 mg/kg. The format is ADME, organism-based. To be noted: in vivo.
The nature of series [7]: Clearance in Sprague-Dawley rat at 2 mg/kg, iv. To be noted: in vivo. The format is ADME, organism-based. The arrangement: dose 2 mg/kg, route intravenous. The gist of the method:
as §1

For series [8], the species on record is Rattus norvegicus. The series can be described thus: Antiarthritic activity in Lewis rat assessed as reduction in collagen-induced paw swelling. The format is functional. The gist of the method: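 Arthritis induced by intradermal porcine type II collagen emulsified 1:1 in incomplete Freund's adjuvant. Animals were grouped at disease onset (10-12 days post-immunization) and dosed orally once daily for 7 days. Paw diameter was measured daily on days 0-7. Area under the paw-swelling curve gave percent inhibition versus vehicle.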

Series [9] addresses Mitogen-activated protein kinase 14 (Homo sapiens, UniProt Q16539). The series can be described thus: Inhibition of p38alpha MAP kinase.
Series [10] is described as follows: Antiinflammatory activity in human whole blood cells assessed as inhibition of TNF-alpha-induced IL8 production after 16 to 18 hrs. The series is classed as functional, cell-based. The gist of the method:
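Heparinized blood from healthy, nonmedicated volunteers (final 50% in RPMI 1640/10% human AB serum) was preincubated 1 h at 37 °C, 5% CO2 with ten-point compound titrations. It was then stimulated with TNFα (final 1 nM) overnight (16-18 h). Plasma IL-8 was measured by MSD ECL sandwich immunoassay.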

Chain of Mitogen-activated protein kinase 14 (Q16539 whole entry): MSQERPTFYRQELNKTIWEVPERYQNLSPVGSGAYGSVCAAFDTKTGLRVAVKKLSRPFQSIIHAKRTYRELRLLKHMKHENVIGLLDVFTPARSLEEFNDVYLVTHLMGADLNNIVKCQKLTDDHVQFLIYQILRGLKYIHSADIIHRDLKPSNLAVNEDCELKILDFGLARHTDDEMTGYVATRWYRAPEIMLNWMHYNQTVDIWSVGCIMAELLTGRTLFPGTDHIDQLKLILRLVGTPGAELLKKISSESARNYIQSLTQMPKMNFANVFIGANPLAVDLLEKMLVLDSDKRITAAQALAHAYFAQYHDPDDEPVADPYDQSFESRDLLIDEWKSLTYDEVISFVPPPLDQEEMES

As for `Cc1ccc(C(=O)NC2CC2)cc1-c1cc2cnnc(-c3ccc(F)cc3F)c2n(C)c1=O`, the results for the ED50 in series [1] and in [8] were 0.06 mg/kg and 0.03 mg/kg, respectively. In series [2], the half-life was 3.06 h. Also, the AUC in [3] is 7630 ng·h/mL. The IC50 was determined as 2.1 nM in series [4], 2.7 nM in [9] and 1.8 nM in [10]. Besides, the Vd in series [5] turned out to be 1.04 L/kg. For the same compound, the bioavailability in series [6] came out at 86%. The clearance in series [7] was 3.83 mL/min/kg.

As for `Cn1c(=O)c(Cc2ccc(F)cc2)cc2cnnc(-c3ccc(F)cc3F)c21`, the IC50 amounted to 197 nM in series [4], 55.8 nM in series [9] and 697 nM in [10].

With `Cc1ccc(C(N)=O)cc1-c1cc2cnnc(-c3ccc(F)cc3F)c2n(C)c1=O`, the IC50 in [4] worked out at 19.3 nM; in series [9], 2.7 nM; in series [10], 21.3 nM.

On to `Cn1c(=O)c(Oc2ccc(F)cc2F)cc2cnnc(-c3ccc(F)cc3F)c21`, for which the values for the IC50 in series [4] and in series [10] were 107 nM and 70.5 nM, respectively.

In the case of `Cc1ccc(C(=O)NC2(C)CC2)cc1-c1cc2cnnc(-c3ccc(F)cc3F)c2n(C)c1=O`, the IC50 worked out at 14.5 nM in series [4], 3.1 nM in [9] and 27.4 nM in series [10].

As to `Cc1ccc(C(=O)O)cc1-c1cc2cnnc(-c3ccc(F)cc3F)c2n(C)c1=O`, the IC50 in series [4] is over 2500 nM; in series [9], over 1000 nM; in [10] it was over 2500 nM.

As to `Cn1c(=O)c(-c2cc(C(=O)NC3CC3)ccc2Cl)cc2cnnc(-c3ccc(F)cc3F)c21`, the IC50 worked out at 6.3 nM in series [4], 2.6 nM in [9] and 8.3 nM in series [10].

On to `Cn1c(=O)c(Nc2ncc(F)cc2F)cc2cnnc(-c3ccc(F)cc3F)c21`, for which the IC50 in series [4] was 982 nM; in [10], over 2500 nM.

With `Cn1c(=O)c(Oc2ccc(F)cc2)cc2cnnc(-c3ccc(F)cc3F)c21`, the IC50 in series [4] was 235 nM; in series [9] it was 78 nM; in series [10] it was 227 nM.

As for `Cn1c(=O)c(Nc2ccc(F)cn2)cc2cnnc(-c3ccc(F)cc3F)c21`, the IC50 in [4] and in series [10] was over 2500 nM throughout.

With `Cn1c(=O)c(Nc2ccc(F)cc2)cc2cnnc(-c3ccc(F)cc3F)c21`, the figures for the IC50 in series [4] and in [10] were 13.7 nM and 61.9 nM, respectively.

Consider `CN(c1ccc(F)cc1)c1cc2cnnc(-c3ccc(F)cc3F)c2n(C)c1=O`, for which the IC50 is 1140 nM in series [4], 299 nM in series [9] and 1240 nM in series [10].

In series [2], `Cc1c(F)cc(C(=O)NC2CC2)cc1-c1cc2cnnc(-c3ccc(F)cc3F)c2n(C)c1=O` gave a half-life of 4.66 h. The compound also had an AUC in series [3] of 6740 ng·h/mL. Besides, the results for the IC50 in series [4], in series [9] and in [10] were 1.1 nM, 1.4 nM and 1.6 nM, respectively. Also, in series [5], the Vd worked out at 1.19 L/kg. In [6], this compound returned a bioavailability of 55%.

As for `CNC(=O)c1ccc(C)c(-c2cc3cnnc(-c4ccc(F)cc4F)c3n(C)c2=O)c1`, the IC50 in [4] amounted to 24.3 nM; in [10], 30 nM.

`Cn1c(=O)c(Nc2ccc(F)cc2F)cc2cnnc(-c3ccc(F)cc3F)c21`: the IC50 in series [4] worked out at 4.5 nM; in series [9] it was 0.9 nM; in series [10], 11.7 nM.

Take `Cc1cnc(C(=O)NC2CC2)cc1-c1cc2cnnc(-c3ccc(F)cc3F)c2n(C)c1=O`: the IC50 in [4] turned out to be 80.5 nM; in [9], 14.5 nM; in series [10] it was 63.3 nM.

Consider `Cn1c(=O)c(Cc2ccc(F)cc2F)cc2cnnc(-c3ccc(F)cc3F)c21`, for which the IC50 in series [4] came to 49 nM; in series [9], 6.1 nM; in series [10] it was 213 nM.
